Experimental data: ChEMBL document CHEMBL4014355 (J Med Chem, 2017)
pIC50, pKi: −log10 of the molar value. Bridge positions count the residues as written; N and C are the ends. Square brackets hold non-standard residues; d marks the D form. Peptide text beside a SMILES is read from it. * marks the point of attachment. Arg(Me2s) = CN=C(NC)NCCC[C@H](N)C(=O)O; Arg(Me) = CNC(=N)NCCC[C@H](N)C(=O)O; d(αMeK) = C[C@@](N)(CCCCN)C(=O)O; dPhg = N[C@@H](C(=O)O)c1ccccc1; dOrn = NCCC[C@@H](N)C(=O)O; dDab = NCC[C@@H](N)C(=O)O; Isobutyryl = CC(C)C(=O)*; dDap = NC[C@@H](N)C(=O)O; Abu = CC[C@H](N)C(=O)O

How the values were obtained:
[1] = Inhibition of 5-FAM tracer binding to WDR5 delta23 mutant (24 to 334 residues) (unknown origin) expressed in Escherichia coli Rosetta 2 (DE3) cells after 3 hrs by fluorescence polarization assay; set-up: species or system Homo sapiens
[2] = target: MLL1-ASH2L/RbBP5/WDR5/DPY30 (Homo sapiens, UniProt P61964); assay: Inhibition of human N-terminal GST-tagged MLL1 (3735 to 3973 residues) interaction with human full length N-terminal 6xHis-tagged ASH2L/N-terminal 6xHis-tagged human full length RbBP5/human N-terminal 6xHis-tagged WDR5/human full length N-terminal 6xHis-tagged DPY30 assessed as decrease in H3K4me1-2 methylation preincubated for 30 mins followed by SAM/nucleosome mixture addition measured after 120 mins in absence of light by AlphaLISA assay; type: protein assay
MOLM-13 = assay: Cytotoxicity against human MOLM13 cells harboring MLL-AF9 fusion protein assessed as cell growth inhibition after 4 days by WST8 assay; type: functional, cell-based; details: MOLM-13, 96 h
Outline: (§1)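 Cells (MOLM-13 with MLL-AF9, MV4-11 with MLL-AF4, HL-60 with no MLL fusion) seeded at 1 × 10^4 cells/well and exposed to a range of inhibitor concentrations for 4 days, with 0.2% DMSO final in the medium. Viability was read by WST-8 kit. Three independent experiments, each in triplicate.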

MV4-11 = assay: Cytotoxicity against human MV4-11 cells harboring MLL-AF4 fusion protein assessed as cell growth inhibition after 4 days by WST8 assay; type: functional, cell-based; details: MV4-11, 96 h; outline: as §1
HL-60 = assay: Cytotoxicity against human HL60 cells lacking MLL translocation assessed as cell growth inhibition after 4 days by WST8 assay; type: cell-based; details: HL-60, 96 h; outline: as §1
[3] = Half life in human microsomes; type: ADME, Microsome
[4] = Half life in rat microsomes; type: ADME, Microsome
[5] = Half life in mouse microsomes; type: ADME, Microsome

CC[C@@H]1NC(=O)[C@H](CCCNC(=N)N)NC(=O)[C@H](NC(=O)C(C)C)CCNC(=O)[C@@H](c2ccccc2)NC1=O (Isobutyryl-[dDab]R[Abu][dPhg]; lactam 1-C)
pIC50 [1]: 8.21 | pKi [1]: 9.10 | pIC50 [2]: 5.74 | pIC50 (MOLM-13): 4.37 | pIC50 (MV4-11): 4.36 | pIC50 (HL-60): < 4.00

CC[C@@H]1NC(=O)[C@H](CCCNC(=N)NC)NC(=O)[C@](C)(NC(=O)C(C)C)CCCCNC(=O)[C@@H](c2ccccc2)NC1=O (Isobutyryl-[d(αMeK)][Arg(Me)][Abu][dPhg]; lactam 1-C)
pIC50 [1]: 8.96 | pKi [1]: > 9.00 | pIC50 [2]: 6.34 | pIC50 (MOLM-13): 5.44 | pIC50 (MV4-11): 5.37 | pIC50 (HL-60): < 4.00

CC[C@@H]1NC(=O)[C@H](CCCNC(=N)N)NC(=O)[C@](C)(NC(=O)C(C)C)CCCCCNC(=O)[C@@H](c2ccccc2)NC1=O
pIC50 [1]: 8.59 | pKi [1]: > 9.00 | pIC50 [2]: 5.82 | pIC50 (MOLM-13): 4.42 | pIC50 (MV4-11): 4.82 | pIC50 (HL-60): < 4.00

CC[C@@H]1NC(=O)[C@H](CCCN/C(=N/C)NC)NC(=O)[C@](C)(NC(=O)C(C)C)CCCCNC(=O)[C@@H](c2ccccc2)NC1=O (Isobutyryl-[d(αMeK)][Arg(Me2s)][Abu][dPhg]; lactam 1-C)
pIC50 [1]: 8.62 | pKi [1]: > 9.00 | pIC50 [2]: 5.90 | pIC50 (MOLM-13): 4.50 | pIC50 (MV4-11): 4.82 | pIC50 (HL-60): 4.07

CC[C@@H]1NC(=O)[C@H](CCCNC(=N)N)NC(=O)[C@H](NC(=O)C(C)C)CCCNC(=O)[C@@H](c2ccccc2)NC1=O (Isobutyryl-[dOrn]R[Abu][dPhg]; lactam 1-C)
pIC50 [1]: 6.79 | pKi [1]: 7.48 | pIC50 [2]: < 5.00 | pIC50 (MOLM-13): < 4.00 | pIC50 (MV4-11): < 4.00 | pIC50 (HL-60): < 4.00

CC[C@@H]1NC(=O)[C@H](CCCNC(=N)N)NC(=O)[C@](C)(NC(=O)C(C)C)CCCCNC(=O)[C@@H](c2ccccc2)NC1=O.O=C(O)C(F)(F)F
pIC50 (HL-60): < 4.00 | half-life [3]: > 60 min | half-life [4]: > 60 min | half-life [5]: > 60 min

CC[C@@H]1NC(=O)[C@H](CCCNC(=N)N)NC(=O)[C@H](NC(=O)C(C)C)CNC(=O)[C@@H](c2ccccc2)NC1=O (Isobutyryl-[dDap]R[Abu][dPhg]; lactam 1-C)
pIC50 [1]: 5.92 | pKi [1]: 6.62 | pIC50 [2]: < 5.00

CCC(CC)(NC(=O)C(C)C)C(=O)N[C@@H](CCCNC(=N)N)C(=O)NC1(C(=O)NC(c2ccccc2)c2ccccc2)CCCC1
half-life [3]: 4 min | half-life [4]: 34 min | half-life [5]: 44 min

CC[C@H]1NC(=O)[C@@H](CCCNC(=N)N)NC(=O)[C@@](C)(NC(=O)C(C)C)CCCCNC(=O)[C@H](c2ccccc2)NC1=O
pIC50 (MOLM-13): < 4.00 | pIC50 (MV4-11): < 4.00 | pIC50 (HL-60): < 4.00
